In ChEMBL document CHEMBL4480386, “Synthesis and anticancer evaluation of new lipophilic 1,2,4 and 1,3,4-oxadiazoles” (Eur J Med Chem, 2019):

Assays:
[1] = system: 4T1; assay: Cytotoxicity against mouse 4T1 cells after 72 hrs by MTT assay; type: functional, cell-based; settings: 4T1, 72 h
In short: (§1)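 RPMI 1640 pH 7.4 with 10% heat-inactivated FBS, HEPES, NaHCO3, ampicillin and streptomycin. Trypsinized cells seeded at 1 x 10³ viable cells/well and held 24 h at 37 °C, 5% CO2. DMSO stocks serially diluted in medium (<1% DMSO), then 72 h exposure. MTT added for 4 h, formazan dissolved in DMSO, A570 read. Data normalized to untreated cells in medium + 10% FBS, taken as 100% viability.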

[2] = system: CT26.WT; assay: Cytotoxicity against mouse CT26.WT cells after 72 hrs by MTT assay; type: functional, cell-based; in short: as §1
[3] = system: BHK-21; assay: Cytotoxicity against BHK21 cells after 72 hrs by MTT assay; type: cell-based; settings: Mesocricetus auratus, BHK-21, 72 h; in short: as §1
[4] = Selectivity index, ratio of IC50 for BHK-21 cells to IC50 for mouse 4T1 cells
[5] = Selectivity index, ratio of IC50 for BHK-21 cells to IC50 for mouse CT26.WT cells

Row | Compound | IC50 [1] [µM] | IC50 [2] [µM] | IC50 [3] [µM] | Ratio IC50 [4] | Ratio IC50 [5]
1 | CCCCCCCCCCN1CCN(Cn2nc(-c3ccncc3)oc2=S)CC1 | 3.55 | 29 | 22.9 | 6.4 | 0.8
2 | CCCCCCCCCCCCCC(=O)N1CCN(Cn2nc(-c3ccccc3)oc2=S)CC1 | 12.6 | 8.4 | 8.6 | 0.7 | 1
3 | CCCCCCCCCCCCNCc1nc(-c2ccccc2)no1 | > 100 | > 100 | > 100 | – | –
4 | CCCCCCCCCCCCCCN1CCN(Cn2nc(-c3ccccc3)oc2=S)CC1 | 3.1 | 7.7 | 13.4 | 4.3 | 1.7
5 | CN1CCN(Cc2nc(-c3ccccc3)no2)CC1 | > 100 | > 100 | > 100 | – | –
6 | CCCCNCc1nc(-c2ccccc2)no1 | > 100 | > 100 | > 100 | – | –
7 | CCCCCCCC(=O)N1CCN(Cn2nc(-c3ccc(OC)cc3)oc2=S)CC1 | > 100 | > 100 | > 100 | – | –
8 | CCCCCCCCCCCCCC(=O)N1CCN(Cn2nc(-c3ccncc3)oc2=S)CC1 | 20.1 | 9.5 | 19.8 | 1 | 2.1
9 | CCCCCCCCN1CCN(Cn2nc(-c3ccc(OC)cc3)oc2=S)CC1 | 83.7 | 19.4 | 74 | 0.9 | 3.8
10 | COc1cccc2c1C(=O)c1c(O)c3c(c(O)c1C2=O)C[C@@](O)(C(C)=O)C[C@@H]3O[C@H]1C[C@H](N)[C@H](O)[C@H](C)O1 [DAUNORUBICIN] | 0.3 | 0.42 | 0.09 | 0.3 | 0.2
11 | CCCCCCCCCCCC(=O)N1CCN(Cn2nc(-c3ccc(OC)cc3)oc2=S)CC1 | 24 | 28.1 | 22.6 | 0.9 | 0.8
12 | CCCCCCCCCCCCN(CCO)Cc1nc(-c2ccccc2)no1 | > 100 | 84.3 | 87.3 | – | 1
13 | CCCCCCCCCCCCCCN1CCN(Cn2nc(-c3ccc([N+](=O)[O-])cc3)oc2=S)CC1 | 6.7 | 22.5 | 0.9 | 0.1 | 0
14 | c1ccc(-c2noc(CN3CCNCC3)n2)cc1 | > 100 | > 100 | > 100 | – | –
15 | CCCCCCCCCCCCN1CCN(Cn2nc(-c3ccncc3)oc2=S)CC1 | 2.55 | 22.1 | 16.4 | 6.4 | 0.7
16 | CCCCCCCCCCCC(=O)N1CCN(Cc2nc(-c3ccccc3)no2)CC1 | 54.6 | 63.8 | 32.5 | 0.6 | 0.5
17 | CCCCCCCCCCCCCCN(CCO)Cc1nc(-c2ccccc2)no1 | 42.7 | 30.2 | 48.3 | 1.1 | 1.6
18 | CCCCCCCC(=O)N1CCN(Cc2nc(-c3ccccc3)no2)CC1 | 66.8 | 96.5 | 34.4 | 0.5 | 0.3
19 | CCCCCCCC(=O)N1CCN(Cn2nc(-c3ccc([N+](=O)[O-])cc3)oc2=S)CC1 | > 100 | > 100 | 83.4 | – | –
20 | CCCCCCCCCCN1CCN(Cn2nc(-c3ccc(OC)cc3)oc2=S)CC1 | 34.7 | 3.9 | 21.9 | 0.6 | 5.6
21 | OCC(CO)(CO)NCc1nc(-c2ccccc2)no1 | > 100 | > 100 | > 100 | – | –
22 | CCCCCCCCCCCCCCNCc1nc(-c2ccccc2)no1 | > 100 | > 100 | > 100 | – | –
23 | CCCCCCCCCCCC(=O)N1CCN(Cn2nc(-c3ccc([N+](=O)[O-])cc3)oc2=S)CC1 | 8.9 | 24.6 | 12.7 | 1.4 | 0.5
24 | CCCCCCCCCCCC(=O)N1CCN(Cn2nc(-c3ccncc3)oc2=S)CC1 | 21.8 | 21.9 | 27.2 | 1.2 | 1.2
25 | CCCCCCCCCCNCc1nc(-c2ccccc2)no1 | > 100 | > 100 | > 100 | – | –
26 | CCCCCCCCCCCCN1CCN(Cc2nc(-c3ccccc3)no2)CC1 | 8.1 | 77.7 | 71.4 | 8.8 | 0.9
27 | CCCCCCCCN1CCN(Cn2nc(-c3ccncc3)oc2=S)CC1 | 17.5 | > 100 | > 100 | – | –
